# In ChEMBL document CHEMBL1944576, “Synthesis and antiplasmodial evaluation of novel chromeno[2,3-b]chromene derivatives” (Bioorg Med Chem, 2012):
# Key:
# [1] = Cytotoxicity against human NFF assessed as growth inhibition at 100 uM after 3 days by sulforhodamine B assay; format: cell-based; details: NFF cells, read-out: GI
# Plasmodium falciparum = assay: Antiplasmodial activity against chloroquine-sensitive ring-stage Plasmodium falciparum 3D7 assessed as [3H]hypoxanthine incorporation after 48 hrs by liquid scintillation counter; format: functional, organism-based
# Summary of the method: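 Ring-stage 3D7-infected erythrocytes at 0.5% parasitemia, 2.5% hematocrit, in triplicate wells with serial compound dilutions. After 48 h under standard culture conditions, 0.5 µCi [3H]-hypoxanthine was added per well and culture continued a further 24 h. Harvested cells counted by scintillation. Inhibition was taken against matched 0.5% DMSO controls. IC50 was obtained by linear interpolation, as the mean of two independent triplicate experiments.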
# [2] = Cytotoxicity against human NFF assessed as growth inhibition at 50 uM after 3 days by sulforhodamine B assay; format: cell-based; details: NFF cells, read-out: GI
# NFF = assay: Cytotoxicity against human NFF assessed as growth inhibition after 3 days by sulforhodamine B assay; format: cell-based; details: 72 h
# Summary of the method: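 NFF cells were kept in log phase in RPMI 1640 with 10% FCS and 1% streptomycin at 37 °C, 5% CO2. They were seeded at 3000/well and grown 24 h before treatment. Compounds went in as DMSO solutions diluted in medium, with DMSO ≤1% and DMSO-matched controls. After 3 days cells were PBS-washed and fixed in methylated spirits. Total protein was measured by sulforhodamine B, in triplicate across three independent experiments.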
SMILES,"inhibition at 72 h, 100 µM [1] [%]",IC50 (Plasmodium falciparum) [µM],"inhibition at 72 h, 50 µM [2] [%]",IC50 (NFF) [µM]
COc1cccc2c1C[C@@H]1[C@H](/C=C/c3ccc(Br)cc3)c3c(OC)cccc3O[C@]1(c1ccc(Br)cc1)O2,38,39.8,,
COc1cccc2c1C[C@@H]1[C@H](/C=C/c3ccc(Cl)cc3)c3c(OC)cccc3O[C@]1(c1ccc(Cl)cc1)O2,83.6,8.3,,
COc1ccc(/C=C/[C@@H]2c3c(OC)cccc3O[C@]3(c4ccc(OC)cc4)Oc4cccc(OC)c4C[C@H]23)cc1,54.6,8.2,,
COc1cccc2c1C[C@@H]1[C@H](/C=C/c3ccc(C)cc3)c3c(OC)cccc3O[C@]1(c1ccc(C)cc1)O2,60.1,6.8,,
COc1ccc2c(c1)C[C@@H]1[C@H](/C=C/c3ccccc3)c3cc(OC)ccc3O[C@]1(c1ccccc1)O2,51.4,10.2,,
COc1ccc2c(c1)C[C@@H]1[C@H](/C=C/c3ccc(Br)cc3)c3cc(OC)ccc3O[C@]1(c1ccc(Br)cc1)O2,51,17.2,,
COc1ccc2c(c1)C[C@@H]1[C@H](/C=C/c3ccc(Cl)cc3)c3cc(OC)ccc3O[C@]1(c1ccc(Cl)cc1)O2,40.4,35.6,,
COc1ccc2c(c1)C[C@@H]1[C@H](/C=C/c3ccc(C)cc3)c3cc(OC)ccc3O[C@]1(c1ccc(C)cc1)O2,40,8.9,,
COc1cccc2c1C[C@@H]1[C@H](/C=C/c3ccccc3)c3c(OC)cccc3O[C@]1(c1ccccc1)O2,48.6,17.3,,
COc1cc(OC)c2c(c1OC)O[C@@H](c1ccccc1)[C@H]1[C@@H]2Oc2c(OC)c(OC)cc(OC)c2[C@@H]1/C=C/c1ccccc1 (relative stereo),,3.9,46.9,
CCN(CC)CCCC(C)Nc1ccnc2cc(Cl)ccc12 (stereo unspecified) [CHLOROQUINE],,,,34
